Experimental data gathered from unrelated publications.
SIGMAR1: Sigma non-opioid intracellular receptor 1 (SIGMAR1, Homo sapiens, UniProt Q99720)
OPRK1: Kappa-type opioid receptor (OPRK1, Homo sapiens, UniProt P41145)
BMX: Cytoplasmic tyrosine-protein kinase BMX (BMX, Homo sapiens, UniProt P51813)
HTR2A: 5-hydroxytryptamine receptor 2A (HTR2A, Homo sapiens, UniProt P28223)
SLC18A3: Vesicular acetylcholine transporter (SLC18A3, Homo sapiens, UniProt Q16572)

OCCOCCN1CCN(C(c2ccccc2)c2ccc(Cl)cc2)CC1 (stereo not shown) has a Ki of 0.437 µM (SIGMAR1; ligand displacement; radioligand).
N[C@@H](C[C@]1(C(=O)O)C[C@H]2OC[C@@H](O)[C@@H](O)[C@H]2O1)C(=O)O gave a Ki of 0.895 µM (Glutamate receptor ionotropic, kainate 2 (Grik2, Rattus norvegicus, UniProt P42260, Y443F); ligand displacement; radioligand).
The Ki of Cc1cccc(Cc2ccc3c(c2)CN(C(=O)[C@@H](N)Cc2c(C)cc(O)cc2C)CC3)c1 is reported as 0.0027 µM (OPRK1; ligand displacement; radioligand; cell membranes).
CNC(=O)[C@H]1[Se][C@@H](n2cnc3c(NCc4cccc(Cl)c4)nc(Cl)nc32)[C@H](O)[C@@H]1O gave a Ki of about 0.2 µM (Adenosine receptor A2a (ADORA2A, Homo sapiens, UniProt P29274); ligand displacement; radioligand; cell membranes).
Cn1cc(-c2cc(F)cc(N3CCn4c(cc5c4CCCC5)C3=O)c2CO)cc(Nc2ccc(N3CCN(C4COC4)CC3)cn2)c1=O gave a Ki of 0.0832 µM (BMX; enzyme activity; inhibitor; FRET).
For O=C(CN1CCC(CN2Cc3ccccc3C2=O)CC1)c1ccc(F)cc1, the Ki was 1.74 µM (SIGMAR1; ligand displacement; radioligand).
For Cc1nc2n(c(=O)c1CCN(C)CCc1c[nH]c3ccccc13)CCCC2, the Ki was 0.237 µM (HTR2A; ligand displacement; radioligand; cell membranes).
The Ki of CN1CCN(CCc2ccc(Cl)c(Cl)c2)CC1 is reported as 0.00948 µM (SIGMAR1; ligand displacement; radioligand).
The Ki of [C-]#[O+] is reported as 5.4 µM (cooS2 (Carboxydothermus hydrogenoformans, UniProt Q9F8A8); enzyme activity; inhibitor).
CN(C)CCCC1(c2ccc(F)cc2)OCc2cc(C#N)ccc21 (stereo not shown) has a Ki of 0.182 µM (SIGMAR1; ligand displacement; radioligand).
With O=C(c1ccc(F)cc1)C1CCN(C2Cc3c(cccc3OCCF)CC2O)CC1 (single isomer, unassigned; (-)) the Ki was 0.00698 µM (SLC18A3; ligand displacement; radioligand).
COc1cc2c(cc1OC)CN(CCc1ccc(NC(=O)c3cccc4c(=O)c5cccc(OC)c5[nH]c34)cc1)CC2 gave a Ki of over 10 µM (SIGMAR1; ligand displacement; radioligand).
For Fc1ccc2c(C3CCCNC3)noc2c1 (racemic), the Ki was 0.284 µM (HTR2A; ligand displacement; radioligand; cell membranes).
With CCCN1CCC[C@@H]2Cc3n[nH]cc3C[C@H]21 the Ki was over 1 µM (SLC18A3; ligand displacement; radioligand).
CCCC[C@@H](NC(=O)[C@@H](N)Cc1c(C)cc(O)cc1C)C(=O)NCC(=O)N[C@@H](Cc1ccc(F)cc1)C(=O)N(C)CCC[C@@]1(c2ccc(F)cc2)OCc2cc(C#N)ccc21 gave a Ki of 0.003 µM (OPRK1; cell-free assay).
For CN(CCCN1c2ccccc2CCc2ccccc21)CC(=O)c1ccc(Cl)cc1, the Ki was 7.09 µM (SIGMAR1; ligand displacement; radioligand).
The Ki of Cn1cc(-c2cccc(N3CCc4c(sc5c4CC(C)(C)C5)C3=O)c2CO)cc(Nc2ccncn2)c1=O is reported as over 3.33 µM (BMX; enzyme activity; inhibitor; FRET).
Cc1cc(O)cc(C)c1C[C@H](N)C(=O)N1CCc2ccc(Cc3cccc(N)c3)cc2C1 has a Ki of 0.028 µM (OPRK1; ligand displacement; radioligand; cell membranes).
CCOC(=O)C(CC)(CCCSC)NC(=O)c1ccc(C2CC2)c(Cc2ccc(F)cc2)n1 (stereo not shown) gave a Ki of 0.0085 µM (Cannabinoid receptor 1 (CNR1, Homo sapiens, UniProt P21554); ligand displacement; radioligand; cell membranes).
